Reference: ChEMBL document CHEMBL1127330, “N-Phosphonomethyl dipeptides and their phosphonate prodrugs, a new generation of neutral endopeptidase (NEP, EC 3.4.24.11) inhibitors” (J Med Chem, 1994)

Target: T1, Neprilysin (Rattus norvegicus, UniProt P07861)
T1 sequence (P07861 whole entry): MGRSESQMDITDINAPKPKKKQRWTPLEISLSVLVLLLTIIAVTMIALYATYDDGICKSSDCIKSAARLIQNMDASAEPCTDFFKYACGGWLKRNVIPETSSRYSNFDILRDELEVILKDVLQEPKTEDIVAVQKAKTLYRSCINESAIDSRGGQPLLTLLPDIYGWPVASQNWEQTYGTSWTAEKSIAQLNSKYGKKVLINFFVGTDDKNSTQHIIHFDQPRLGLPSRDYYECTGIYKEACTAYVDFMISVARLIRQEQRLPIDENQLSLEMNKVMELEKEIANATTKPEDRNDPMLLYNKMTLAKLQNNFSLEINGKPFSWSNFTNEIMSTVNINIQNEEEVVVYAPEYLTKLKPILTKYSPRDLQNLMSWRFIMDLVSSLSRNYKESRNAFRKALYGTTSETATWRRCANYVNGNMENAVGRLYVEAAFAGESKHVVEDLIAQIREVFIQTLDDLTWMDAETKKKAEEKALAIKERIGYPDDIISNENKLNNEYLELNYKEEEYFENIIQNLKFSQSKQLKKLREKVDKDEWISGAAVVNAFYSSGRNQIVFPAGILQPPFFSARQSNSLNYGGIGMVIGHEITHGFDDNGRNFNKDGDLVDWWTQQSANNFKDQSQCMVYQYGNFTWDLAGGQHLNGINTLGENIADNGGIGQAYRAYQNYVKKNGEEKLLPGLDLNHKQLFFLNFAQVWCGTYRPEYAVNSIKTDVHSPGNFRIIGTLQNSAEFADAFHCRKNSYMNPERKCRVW
Experiment: In vitro inhibition of Neutral endopeptidase (NEP) enzyme
Settings: not given

IC50	Structure (SMILES)
1000 nM	O=C(O)CCNC(=O)C(Cc1ccc(-c2ccccc2)cc1)NCP(=O)(O)OCc1ccccc1 (configuration not stated)
2 nM	O=C(N[C@H](C(=O)O)c1ccccc1)C(Cc1ccc(-c2ccccc2)cc1)NCP(=O)(O)O (some centres not stated)
120 nM	CCOC(=O)CCNC(=O)C(Cc1ccc(-c2ccccc2)cc1)NCP(=O)(O)O (configuration not stated)
> 1000 nM	O=C(O)CCNC(=O)C(Cc1ccccc1)OP(=O)(O)CNC(=O)OCc1ccccc1 (configuration not stated)
1.9 nM	O=C(O)CCNC(=O)[C@H](Cc1ccc(-c2ccccc2)cc1)NCP(=O)(O)O
1800 nM	O=C(O)CCNC(=O)[C@@H](Cc1ccc(-c2ccccc2)cc1)NCP(=O)(O)O
301 nM	COP(=O)(O)CNC(Cc1ccc(-c2ccccc2)cc1)C(=O)NCCC(=O)O (configuration not stated)
> 1000 nM	O=C(O)CCNC(=O)C(Cc1ccccc1)CP(=O)(O)OCCc1ccccc1 (configuration not stated)
3 nM	C[C@H](NC(=O)C(Cc1ccc(-c2ccccc2)cc1)NCP(=O)(O)O)C(=O)O (some centres not stated)
207 nM	O=C(O)CCNC(=O)C(Cc1ccccc1)CP(=O)(O)O (configuration not stated)
> 1000 nM	O=C(O)CCNC(=O)C(Cc1ccccc1)OP(=O)(O)CCc1ccccc1 (configuration not stated)
10 nM	O=C(O)c1ccc(NC(=O)C(Cc2ccc(-c3ccccc3)cc2)NCP(=O)(O)O)cc1 (configuration not stated)
5 nM	O=C(O)CNC(=O)C(Cc1ccc(-c2ccccc2)cc1)NCP(=O)(O)O (configuration not stated)
14 nM	O=C(O)CCNC(=O)C(Cc1ccc(-c2ccc(F)cc2)cc1)NCP(=O)(O)O (configuration not stated)
1150 nM	O=C(O)CCNC(=O)C(Cc1ccccc1)NCP(=O)(O)O (configuration not stated)
4 nM	O=C(O)CCNC(=O)C(Cc1ccc(-c2ccccc2)cc1)NCP(=O)(O)O (configuration not stated)
11 nM	O=C(O)CCCNC(=O)C(Cc1ccc(-c2ccccc2)cc1)NCP(=O)(O)O (configuration not stated)
> 1000 nM	O=C(O)CCNC(=O)C(Cc1ccccc1)OP(=O)(O)CCCCc1ccccc1 (configuration not stated)

Structure (SMILES)	IC50
CC(C)C[C@H](NP(=O)(O)O[C@@H]1O[C@@H](C)[C@H](O)[C@@H](O)[C@H]1O)C(=O)N[C@@H](Cc1c[nH]c2ccccc12)C(=O)O [PHOSPHORAMIDON]	27 nM
CCOP(=O)(CNC(Cc1ccc(-c2ccccc2)cc1)C(=O)NCCC(=O)O)OCC (configuration not stated)	> 1000 nM
O=C(O)CCNC(=O)[C@H](Cc1ccc(-c2ccccc2)cc1)NCP(=O)(O)Oc1ccccc1	238 nM

Test system: not listed separately
Experiment: Ratio of maximum plasma concentration (C) measured ex vivo to that of IC50 of (10a or 10c) in rat treated intravenously with 10 mg/kg
Format: functional
Settings: route intravenous
Procedure, shortened: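 Conscious rats, femorally catheterised 24 h earlier, dosed iv at 10 mg/kg. Arterial blood was sampled before and at intervals after dosing into EDTA, then centrifuged. Plasma was ultrafiltered through a 30 000 MW cutoff with 0.1 N HCl at 10 °C. Unbound active inhibitor in the ultrafiltrate was measured by GAAP/rat kidney membrane NEP assay and expressed relative to the IC50 of the active metabolite.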

Structure (SMILES)	Ratio
Cc1ccc(OP(=O)(CN[C@@H](Cc2ccc(-c3ccccc3)cc2)C(=O)NCCC(=O)O)Oc2ccc(C)c(C)c2)cc1C	40
Cc1cc(C)cc(OP(=O)(CN[C@@H](Cc2ccc(-c3ccccc3)cc2)C(=O)NCCC(=O)O)Oc2cc(C)cc(C)c2)c1	149
CCC(=O)OC(C)OP(=O)(CNC(Cc1ccc(-c2ccccc2)cc1)C(=O)NCCC(=O)O)OC(C)OC(=O)CC (configuration not stated)	283
CCOC(=O)CCNC(=O)[C@H](Cc1ccc(-c2ccccc2)cc1)NCP(=O)(Oc1ccccc1)Oc1ccccc1	160
CCC(=O)OC(OP(=O)(CNC(Cc1ccc(-c2ccccc2)cc1)C(=O)NCCC(=O)O)OC(OC(=O)CC)C(C)C)C(C)C (configuration not stated)	380
CC(C)c1ccc(OP(=O)(CN[C@@H](Cc2ccc(-c3ccccc3)cc2)C(=O)NCCC(=O)O)Oc2ccc(C(C)C)cc2)cc1	40
CCN(CC)C(=O)COC(=O)CCNC(=O)[C@H](Cc1ccc(-c2ccccc2)cc1)NCP(=O)(Oc1ccccc1)Oc1ccccc1	135
Cc1ccc(OP(=O)(CN[C@@H](Cc2ccc(-c3ccccc3)cc2)C(=O)NCCC(=O)O)Oc2ccc(C)cc2)cc1	31
O=C(O)CCNC(=O)[C@H](Cc1ccc(-c2ccccc2)cc1)NCP(=O)(OC1CCc2ccccc21)OC1CCc2ccccc21 (some centres not stated)	41
O=C(CCNC(=O)[C@H](Cc1ccc(-c2ccccc2)cc1)NCP(=O)(O)Oc1ccccc1)OCc1ccccc1	16
CCCCCCCC(=O)OC(OP(=O)(O)CNC(Cc1ccc(-c2ccccc2)cc1)C(=O)NCCC(=O)OCC)C(C)C (configuration not stated)	50
CC(C)N(C(=O)COC(=O)CCNC(=O)[C@H](Cc1ccc(-c2ccccc2)cc1)NCP(=O)(O)Oc1ccccc1)C(C)C	5
O=C(CCNC(=O)[C@H](Cc1ccc(-c2ccccc2)cc1)NCP(=O)(Oc1ccccc1)Oc1ccccc1)OCc1ccccc1	75
CCN(CC)C(=O)COC(=O)CCNC(=O)[C@H](Cc1ccc(-c2ccccc2)cc1)NCP(=O)(O)Oc1ccccc1	9
CC(C)(C)C(=O)OCOP(=O)(CNC(Cc1ccc(-c2ccccc2)cc1)C(=O)NCCC(=O)O)OCOC(=O)C(C)(C)C (configuration not stated)	322
COc1cccc(OP(=O)(CN[C@@H](Cc2ccc(-c3ccccc3)cc2)C(=O)NCCC(=O)O)Oc2cccc(OC)c2)c1	240
CCOC(=O)CCNC(=O)C(Cc1ccc(-c2ccccc2)cc1)NCP(=O)(OC(OC(=O)CC)C1CCCCC1)OC(OC(=O)CC)C1CCCCC1 (configuration not stated)	64
CCCc1ccc(OP(=O)(CN[C@@H](Cc2ccc(-c3ccccc3)cc2)C(=O)NCCC(=O)O)Oc2ccc(CCC)cc2)cc1	18
CCOC(=O)CCNC(=O)C(Cc1ccc(-c2ccccc2)cc1)NCP(=O)(OC(OC(=O)C(C)C)C(C)C)OC(OC(=O)C(C)C)C(C)C (configuration not stated)	97
CCOC(=O)CCNC(=O)C(Cc1ccc(-c2ccccc2)cc1)NCP(=O)(OCOC(=O)C(C)C)OCOC(=O)C(C)C (configuration not stated)	535
COc1ccc(OP(=O)(CN[C@@H](Cc2ccc(-c3ccccc3)cc2)C(=O)NCCC(=O)O)Oc2ccc(OC)cc2)cc1	5
CCOC(=O)CCNC(=O)C(Cc1ccc(-c2ccccc2)cc1)NCP(=O)(OCOC(=O)C(C)(C)C)OCOC(=O)C(C)(C)C (configuration not stated)	816
CCOC(=O)CCNC(=O)C(Cc1ccc(-c2ccccc2)cc1)NCP(=O)(OC(OC(=O)CC)C(C)C)OC(OC(=O)CC)C(C)C (configuration not stated)	503
O=C(O)CCNC(=O)[C@H](Cc1ccc(-c2ccccc2)cc1)NCP(=O)(O)Oc1ccccc1	41
O=C(O)CCNC(=O)[C@H](Cc1ccc(-c2ccccc2)cc1)NCP(=O)(Oc1ccccc1)Oc1ccccc1	225
O=C(CCNC(=O)[C@H](Cc1ccc(-c2ccccc2)cc1)NCP(=O)(Oc1ccccc1)Oc1ccccc1)OC1CCc2ccccc21 (some centres not stated)	69
